In ChEMBL document CHEMBL1158548, “Tetrahydrochromenoimidazoles as potassium-competitive acid blockers (P-CABs): structure-activity relationship of their antisecretory properties and their affinity toward the hERG channel” (J Med Chem, 2010):
Activity calls are given as the source filed them. The calls are words filed in the database; no cut-off is given here.

Key:
[1] = Inhibition of H+/K+ ATPase in hog gastric mucosa by malachite green based competitive binding assay; type: tissue-based, Sus scrofa
How it was run: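 Hog gastric mucosa H+/K+-ATPase, isolated enzyme; competitive binding assay run at pH 7.4; pIC50 reported as geometric mean of 4-5 measurements.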

Gastric gland = test: Inhibition of acid secretion in New Zealand White rabbit intact gastric glands assessed as [14C]dimethylaminopyridine accumulation by radioactivity; type: functional, tissue-based; details: Oryctolagus cuniculus
How it was run: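 Gastric glands isolated intact from New Zealand rabbits; cellular activity read as reduced accumulation of the weak base 14C-dimethylaminopyridine; pIC50 given as geometric mean of 4-5 determinations.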

Rattus norvegicus [2] = test: Inhibition of pentagastrin-stimulated acid secretion in intraduodenally dosed perfused Sprague-Dawley rat Ghosh Schild model; type: functional; details: intraduodenal
[3] = Octanol/aqueous KCl distribution coefficient, log D at pH 7.4 by potentiometric titration; type: physicochemical
How it was run: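 Octanol/aqueous KCl distribution coefficient from potentiometric titrations across pH 2.0-11.0 at 25 °C.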

[4] = Partition coefficient, log D by HPLC; type: physicochemical; details: octanol/water
How it was run: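 logD by reversed-phase HPLC at 37 °C, calibrated with seven reference substances of known logD.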

[5] = Dissociation constant, pKa at pH 2.0 to 11.0 by potentiometric cosolvent titration; type: physicochemical
hERG (KCNH2) = hERG (KCNH2) (Homo sapiens, UniProt Q12809); test: Inhibition of human ERG expressed in CHO-K1 cells at 10 uM by whole-cell patch clamp technique; type: cell-based; details: CHO-K1 cells that express human ERG
Sequence of hERG (KCNH2) (Q12809 whole entry): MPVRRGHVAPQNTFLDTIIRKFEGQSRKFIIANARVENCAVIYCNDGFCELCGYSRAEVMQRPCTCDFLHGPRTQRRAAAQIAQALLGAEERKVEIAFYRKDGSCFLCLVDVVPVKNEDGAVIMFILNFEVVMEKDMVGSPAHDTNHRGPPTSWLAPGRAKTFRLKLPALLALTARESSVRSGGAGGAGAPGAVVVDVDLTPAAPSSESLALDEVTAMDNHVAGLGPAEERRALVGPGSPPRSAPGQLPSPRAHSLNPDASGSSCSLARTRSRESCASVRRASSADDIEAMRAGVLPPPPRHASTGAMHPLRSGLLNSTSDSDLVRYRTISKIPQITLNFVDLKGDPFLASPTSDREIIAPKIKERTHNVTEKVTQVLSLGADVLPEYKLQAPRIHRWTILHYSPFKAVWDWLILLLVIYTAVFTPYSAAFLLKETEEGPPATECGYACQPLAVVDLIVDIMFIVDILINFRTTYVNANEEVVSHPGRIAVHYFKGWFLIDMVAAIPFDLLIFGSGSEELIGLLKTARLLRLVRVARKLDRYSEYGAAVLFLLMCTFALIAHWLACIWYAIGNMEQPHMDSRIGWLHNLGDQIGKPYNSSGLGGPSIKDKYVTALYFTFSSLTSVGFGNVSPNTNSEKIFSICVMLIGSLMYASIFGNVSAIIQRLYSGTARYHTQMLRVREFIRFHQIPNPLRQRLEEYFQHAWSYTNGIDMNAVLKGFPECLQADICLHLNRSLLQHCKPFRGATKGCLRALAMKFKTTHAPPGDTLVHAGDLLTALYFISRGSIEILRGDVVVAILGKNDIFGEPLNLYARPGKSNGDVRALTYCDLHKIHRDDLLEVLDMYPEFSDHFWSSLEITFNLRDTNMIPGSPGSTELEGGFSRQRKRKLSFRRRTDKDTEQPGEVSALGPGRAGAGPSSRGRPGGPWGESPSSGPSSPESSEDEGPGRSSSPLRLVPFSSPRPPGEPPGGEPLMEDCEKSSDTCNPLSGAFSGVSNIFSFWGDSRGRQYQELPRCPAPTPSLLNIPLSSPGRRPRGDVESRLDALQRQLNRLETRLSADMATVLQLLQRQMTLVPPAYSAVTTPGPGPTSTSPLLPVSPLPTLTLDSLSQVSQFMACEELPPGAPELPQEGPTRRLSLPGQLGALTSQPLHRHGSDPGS
How it was run: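 CHO-K1 cells stably transfected with hERG; whole-cell patch clamp recording of tail currents with test compound at 10 μM, three cells per compound; relative block of tail current amplitude given as arithmetic mean.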

Canis familiaris [6] = test: Inhibition of pentagastrin-stimulated acid secretion in po dosed Beagle dog fistula model assessed as elevation of intragastric pH after 8 hrs; type: functional, organism-based; details: Canis lupus familiaris
How it was run: (§1)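 Surgically prepared fistula dogs; pentagastrin infused subcutaneously from 1 h after start of pH-metry over 22.5 h; drug or vehicle given orally in capsules 2.5 h after start; intragastric pH recorded continuously for 24 h with combined glass electrode and ambulatory pH meter; duration of pH >5 read from curves.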

Canis familiaris [7] = test: Inhibition of pentagastrin-stimulated acid secretion in po dosed Beagle dog fistula model assessed as elevation of intragastric pH after 4 hrs; type: functional, organism-based; details: Canis lupus familiaris; how it was run: as §1
Canis familiaris [8] = test: Inhibition of pentagastrin-stimulated acid secretion in po dosed Beagle dog fistula model assessed as elevation of intragastric pH; type: functional, organism-based; details: Canis lupus familiaris; how it was run: as §1
Rattus norvegicus [9] = test: Inhibition of pentagastrin-stimulated acid secretion in Sprague-Dawley rat Ghosh Schild model at 3 umol/kg, intraduodenally; type: functional; details: intraduodenal
[10] = Clearance in Beagle dog fistula model; type: ADME, organism-based, Canis lupus familiaris; details: in vivo
[11] = Clearance in Sprague-Dawley rat Ghosh Schild model; type: ADME, organism-based; details: in vivo
Canis familiaris [12] = test: Inhibition of pentagastrin-stimulated acid secretion in Beagle dog fistula model assessed as elevation of intragastric pH at 9 umol/kg, po after 8 hrs; type: functional, organism-based; details: Canis lupus familiaris; how it was run: as §1
[13] = Oral bioavailability in Beagle dog fistula model; type: ADME, organism-based, Canis lupus familiaris; details: in vivo
[14] = Oral bioavailability in Sprague-Dawley rat Ghosh Schild model; type: ADME, organism-based; details: in vivo
Canis familiaris [15] = test: Inhibition of pentagastrin-stimulated acid secretion in po dosed Beagle dog fistula model assessed as elevation of intragastric pH after 2.5 hrs; type: functional, organism-based; details: Canis lupus familiaris; how it was run: as §1
Canis familiaris [16] = test: Inhibition of pentagastrin-stimulated acid secretion in po dosed Beagle dog fistula model assessed as elevation of intragastric pH after 2 hrs; type: functional, organism-based; details: Canis lupus familiaris; how it was run: as §1

Compound	pIC50 [1]	IC50 (Gastric gland) [nM]	logD [3]	logD [4]	pKa ([5]; read-out: pKa)	pKa [5]	clearance [10] [mL/min/kg]	clearance [11] [mL/min/kg]	bioavailability [13] [%]	bioavailability [14] [%]	ED50 (Rattus norvegicus [2]) [µmol/kg]	inhibition at 10 µM (hERG (KCNH2)) [%]	Activity (Canis familiaris [6])	Activity (Canis familiaris [7])	Activity (Canis familiaris [8])	inhibition in vivo at 3 µmol/kg (Rattus norvegicus [9]) [%]	Activity (Canis familiaris [12])	Activity (Canis familiaris [15])	Activity (Canis familiaris [16])
CNC(=O)c1cc2c(nc(C)n2C)c2c1CC[C@@H](c1ccc(Cl)cc1C)O2	4.9	794	3.46	3.1	5.6						0.15	45	Active						
Cc1ccccc1[C@@H]1CCc2c(C(=O)N3CCC3C(N)=O)cc3c(nc(C)n3C)c2O1 (some centres not stated)	4.6			2.3							3	7				22			
Cc1cc(Cl)ccc1[C@@H]1CCc2c(C(=O)N3CCC3)cc3c(nc(C)n3C)c2O1	5.2	398	3.43	3.2	5.49						0.15	48							
Cc1nc2c3c(c(C(=O)N(C)C)cc2n1C)CC[C@@H](c1ccc(Cl)cc1Cl)O3	6	398	3.66	3.3	5.36						0.3	59							
Cc1nc2c3c(c(C(=O)N(C)C)cc2n1C)CC[C@@H](c1ccc(F)cc1)O3	5.3	1000	2.36	2.7	5.65						0.1	28							
COC1CN(C(=O)c2cc3c(nc(C)n3C)c3c2CC[C@@H](c2ccc(Cl)cc2C)O3)C1	5.4	501	3.42	3.2	5.48						0.4	95							
Cc1nc2c3c(c(C(=O)N(C)C)cc2n1C)CC[C@@H](c1ccc(Cl)cc1)O3	5.1	398	2.92	2.9	5.59						0.15	84			Active				Active
Cc1sccc1[C@@H]1CCc2c(C(=O)N(C)C)cc3c(nc(C)n3C)c2O1	6.3	1000	2.32	2.7	5.66						0.3	18							

Now from value to compound, other results behind:

pIC50 [1]	IC50 (Gastric gland) [nM]	logD [3]	logD [4]	pKa ([5]; read-out: pKa)	pKa [5]	clearance [10] [mL/min/kg]	clearance [11] [mL/min/kg]	bioavailability [13] [%]	bioavailability [14] [%]	Compound	ED50 (Rattus norvegicus [2]) [µmol/kg]	inhibition at 10 µM (hERG (KCNH2)) [%]	Activity (Canis familiaris [6])	Activity (Canis familiaris [7])	Activity (Canis familiaris [8])	inhibition in vivo at 3 µmol/kg (Rattus norvegicus [9]) [%]	Activity (Canis familiaris [12])	Activity (Canis familiaris [15])	Activity (Canis familiaris [16])
6.1	200	3.4	3.2	5.59						Cc1cc(Cl)ccc1[C@@H]1CCc2c(C(=O)N(C)C)cc3c(nc(C)n3C)c2O1	0.1	-6		Active					
5.2	631		2.9		5.66					COC1CN(C(=O)c2cc3c(nc(C)n3C)c3c2CC[C@@H](c2ccccc2C)O3)C1	0.3	18			Active				
4.7	79400		2.5							Cc1ccccc1[C@@H]1CCc2c(C(=O)N3CC(C)(O)C3)cc3c(nc(C)n3C)c2O1	3	1				10			
4.9	1580	2.41	2.7	5.55						Cc1nc2c3c(c(C(=O)N(C)C)cc2n1C)CC[C@@H](c1ccccc1F)O3	0.5	9							
5.3	794		2.8		5.68	4.67	21	72	64	Cc1ccccc1[C@@H]1CCc2c(C(=O)N(C)C)cc3c(nc(C)n3C)c2O1	0.23	33					Active		
5.1	2510		2.7		5.7					CNC(=O)c1cc2c(nc(C)n2C)c2c1CC[C@@H](c1ccccc1C)O2	0.25	3						Active	
4.9	79400		2.5							Cc1ccccc1[C@@H]1CCc2c(C(=O)N3CC(C(=O)N(C)C)C3)cc3c(nc(C)n3C)c2O1	3	6				36			
4.6	1000		2.8		5.62					CC(=O)CNC(=O)c1cc2c(nc(C)n2C)c2c1CC[C@@H](c1ccccc1C)O2	0.3	63			inactive				
4.7	15800	1.9	2.6	5.61						COCc1ccccc1[C@@H]1CCc2c(C(=O)N(C)C)cc3c(nc(C)n3C)c2O1	1.6	7							
4.8	3160	3.18	3.1	5.63						Cc1nc2c3c(c(C(=O)N(C)C)cc2n1C)CC[C@@H](c1ccccc1C1CC1)O3	1.5	18							
		2.84	3.3	5.28						Cc1ccccc1[C@@H]1CCc2c(C(=O)N(C)C)cc3c(nc(C4CC4)n3C)c2O1	0.1	6			inactive				
5.4	1260		3							CCc1ccccc1[C@@H]1CCc2c(C(=O)N(C)C)cc3c(nc(C)n3C)c2O1	0.5	11			inactive				
